Values belong to the compound of their own block, whether it stands above or below them. The source made the active and inactive calls. No cut-off for these calls is given here.
Legend:
HEK293T [1] = assay: (§1) Metal chelating activity assessed as inhibition of human DMT1 expressed in HEK293T cells by measuring inhibition of radiolabeled 55Fe2+ uptake at 10 uM preincubated with compound for 5 mins followed by incubation with Fe2+ and radiolabeled 55Fe2+ for 15 mins at extracellular pH of 5.5 by scintillation counting analysis; format: cell-based; conditions: time 20.0 min
Summary of the method: (§2)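 HEK293T cells were seeded 30,000/well and transiently transfected with DsRED-hDMT1 by Lipofectamine 24 h later; assays ran the next day. After a wash in uptake solution, cells got a 5 min compound preincubation, then 15 min RT uptake in pH 5.5 uptake solution with 100 μM ascorbate, Fe²⁺ and ⁵⁵Fe²⁺ (0.5 μCi/mL). An ice-cold pH 7.5 wash followed, then scintillation counting, with cpm converted to influx rates.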

[2] = Metal chelating activity assessed as compound-Fe2+ complex formation at 20 uM preincubated with Fe2+ for 5 mins followed by calcein challenge in aqueous buffer of pH 5.5 and measured after 5 mins by calcein quenching assay; conditions: time 10.0 min
HEK293T [3] = assay: as §1, with “ZIP8” for “DMT1”, “7.4” for “5.5”; format: cell-based; conditions: time 20.0 min
Summary of the method: as §2, with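 “DsRED-hZIP8” for “DsRED-hDMT1”, “Cells” for “After a wash in uptake solution, cells”, “uptake” for “uptake in pH 5.5 uptake solution”, “ice-cold” for “ice-cold pH 7.5”, “counts” for “cpm”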

[4] = Metal chelating activity assessed as compound-Fe2+ complex formation by measuring precipitation at 10 uM incubated with radilolabeled-55Fe2+ for 15 mins in aqueous buffer of pH 7.4 by scintillation counting analysis
Summary of the method: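 Uptake solution (pH 7.4) with 1 μM Fe2+, 100 μM ascorbic acid, 0.5 μCi/mL 55Fe2+ and 10 μM compound, incubated 15 min at RT in polypropylene tubes. Aliquots taken in quadruplicate for scintillation counting of remaining 55Fe2+.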

[5] = biological target: T1, Natural resistance-associated macrophage protein 2 (Homo sapiens) (UniProt P49281); assay: Inhibition of human DMT1 expressed in HEK293T cells by measuring inhibition of radiolabeled 55Fe2+ uptake at 10 uM preincubated with compound for 5 mins followed by incubation with Fe2+ and radiolabeled 55Fe2+ for 15 mins at extracellular pH of 5.5 by scintillation counting analysis; format: cell-based; conditions: time 20.0 min
T1 sequence (whole entry): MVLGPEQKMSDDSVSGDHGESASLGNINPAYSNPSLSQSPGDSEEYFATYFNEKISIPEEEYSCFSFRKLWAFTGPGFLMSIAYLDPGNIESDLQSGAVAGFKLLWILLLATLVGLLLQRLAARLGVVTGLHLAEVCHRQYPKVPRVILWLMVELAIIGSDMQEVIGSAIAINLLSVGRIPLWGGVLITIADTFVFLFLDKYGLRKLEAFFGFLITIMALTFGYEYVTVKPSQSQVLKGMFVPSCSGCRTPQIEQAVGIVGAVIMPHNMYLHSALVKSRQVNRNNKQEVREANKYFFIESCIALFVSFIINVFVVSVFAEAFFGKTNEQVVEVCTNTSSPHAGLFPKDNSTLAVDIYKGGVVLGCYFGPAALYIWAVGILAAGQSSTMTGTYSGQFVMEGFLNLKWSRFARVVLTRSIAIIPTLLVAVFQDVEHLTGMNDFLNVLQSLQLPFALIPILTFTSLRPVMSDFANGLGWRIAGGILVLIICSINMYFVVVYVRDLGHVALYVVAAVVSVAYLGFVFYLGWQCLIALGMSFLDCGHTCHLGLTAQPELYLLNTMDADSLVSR
Summary of the method: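 HEK293T cells seeded at 30,000/well 48 h ahead and transiently transfected 24 h later with DsRED-hDMT1. After wash in uptake buffer, 5 min preincubation with compound, then 15 min at RT in pH 5.5 uptake solution with 100 μM ascorbic acid, Fe2+ and 55Fe2+ (0.5 μCi/mL). Ice-cold pH 7.5 wash, scintillation counting, cpm converted to influx rate.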

[6] = biological target: T1, Natural resistance-associated macrophage protein 2 (Homo sapiens); assay: Inhibition of human DMT1 expressed in Xenopus laevis oocytes assessed as reduction in radiolabeled 55Fe2+ uptake at 10 uM preincubated for 5 mins followed by incubation with Fe2+ and radiolabeled 55Fe2+ and measured after 10 mins by scintillation counting method relative to control; format: cell-based; conditions: Oocyte, time 15.0 min
Summary of the method: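 Xenopus oocytes injected with 20 ng hDMT1 cRNA, tested 3-5 days later, 10-15 oocytes per condition. 5 min RT in pH 5.5 transport medium with 10 μM compound, then 10 min with compound, 100 μM ascorbate, 1 μM Fe2+ and 0.5 μCi/mL 55Fe2+. Ice-cold rinse with 250 μM Fe2+, SDS solubilization, scintillation counting. Compound-free and non-injected oocytes run in parallel.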

[7] = Metal chelating activity assessed as compound-Cd2+ complex formation at ratio of 2:1 at 0.4 mM in aqueous buffer of pH 7.4 by isothermal titration calorimetry
Summary of the method: (§3)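 Cadmium chloride titrated into 0.4 mM compound (from 10 mM DMSO stock) at 25 °C, stirring 750 rpm. Buffer was 20 mM HEPES/150 mM NaCl pH 7.5 or 20 mM MES/150 mM NaCl pH 5.5. First injection 0.4 μL, then 2 μL every 150 s. Buffer/DMSO control titrations run. Fit to a one-set-of-sites model, with fitting errors on KD.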

[8] = Metal chelating activity assessed as compound-Cd2+ complex formation by measuring precipitation at 0.4 mM in aqueous buffer of pH 5.5 by isothermal titration calorimetry; summary of the method: as §3
[9] = Metal chelating activity assessed as compound-Fe2+ complex formation by UV-Vis titration based analysis
[10] = Metal chelating activity assessed as compound-Cd2+ complex formation by UV-Vis titration based analysis
[11] = as §1, with “ZIP8” for “DMT1”, “uptake” for “uptake at 10 uM”, “7.4” for “5.5”; format: cell-based; conditions: HEK-293T
Summary of the method: as §2, with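 “DsRED-hZIP8” for “DsRED-hDMT1”, “Cells” for “After a wash in uptake solution, cells”, “uptake” for “uptake in pH 5.5 uptake solution”, “ice-cold” for “ice-cold pH 7.5”, “counts” for “cpm”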

[12] = biological target: T2, Natural resistance-associated macrophage protein 2 (Homo sapiens, UniProt P49281); assay: Inhibition of human DMT1 expressed in Xenopus oocytes assessed as inhibition of channel currents at -50 mV holding potential by two-electrode voltage clamp assay; format: cell-based; conditions: oocyte
T2 sequence (P49281 whole entry): T1 sequence (whole entry)
Summary of the method: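 Xenopus oocytes were injected with 20 ng hDMT1 cRNA and used 3–5 days later. Holding current at Vh −50 mV was recorded, low-pass filtered at 500 Hz and digitized at 5 kHz.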

[13] = Metal chelating activity assessed as compound-Fe2+ complex formation by measuring precipitation at 10 uM incubated with radilolabeled-55Fe2+ for 15 mins in aqueous buffer of pH 7.4 by scintillation counting analysis
[14] = biological target: T2, Natural resistance-associated macrophage protein 2; assay: Inhibition of human DMT1 expressed in HEK293 cells assessed as inhibition of radiolabeled 55Fe2+ uptake incubated for 1 hr by microplate scintillation counting analysis; format: cell-based; conditions: in the assay text read “incubated for 15 mins” for “incubated for 1 hr”
Summary of the method: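 HEK293 cells stably expressing DsRED-hDMT1 were cultured in DMEM with 10% FBS, 10 mM HEPES and 1 mM Na-pyruvate, and seeded 50,000/well 24 h ahead. Cells got a 5 min compound preincubation, then 15 min RT uptake at pH 5.5 with 100 μM ascorbate, Fe²⁺ and ⁵⁵Fe²⁺ (0.5 μCi/mL). After an ice-cold pH 7.5 wash, cells sat 1 h in scintillant. Counts were converted to influx rates and fitted with a 4-parameter sigmoid for IC50.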

SMILES: CCc1cc(=O)n(-c2nc(C)cc(=O)[nH]2)[nH]1
- inhibition (HEK293T [1]): < 20%

- Activity [2]: inactive
- Activity [4]: inactive
SMILES: Cc1cc(O)nc(-n2nc(C)cc2C)n1
- Activity (HEK293T [1]): Active
- Activity (HEK293T [3]): Active

- inhibition [5]: Active
- inhibition [6]: 100%
- Activity [4]: inactive
SMILES: N=C(N)SCc1cccc2c1oc1c(CSC(=N)N)cccc12
- Activity (HEK293T [3]): inactive

SMILES: Cc1cc(C)nc(-n2nc(C)cc2C)n1
- inhibition (HEK293T [1]): < 20%

- Activity [7]: Active
- Activity [8]: Active
- Activity [9]: inactive
- Activity [2]: Active
- Activity [10]: inactive
- IC50 [11]: 1.4 µM
- IC50 [12]: Not Active
- Activity [4]: Active
SMILES: Cc1cc(=O)[nH]c(-n2nc3c(c2C)CCCC3)n1
- Activity (HEK293T [1]): Active
- Activity (HEK293T [3]): Active

- Activity [2]: Active
- Activity [13]: Active
- Activity [4]: Active
SMILES: Cc1nn(-c2ccccn2)c(O)c1C(=O)Nc1cccc(C(F)(F)F)c1
- Activity (HEK293T [1]): Active
- Activity (HEK293T [3]): Active

SMILES: Cc1cc(=O)[nH]c(-n2[nH]c(C)c(Cc3ccccc3)c2=O)n1
- inhibition (HEK293T [1]): < 20%

SMILES: CCOC(=O)c1cnc(-n2[nH]c(C)cc2=O)[nH]c1=O
- inhibition (HEK293T [1]): < 20%

SMILES: Cc1cc(=O)[nH]c(-n2nc(C)c(Cc3ccccc3)c2C)n1
- inhibition (HEK293T [1]): < 20%

SMILES: Cc1cc(=O)[nH]c(-n2nc(-c3ccccc3)cc2C)n1
- inhibition (HEK293T [1]): < 20%

SMILES: Cc1cc(=O)[nH]c(-n2[nH]c(C)c(C(=O)Nc3cccc(C(F)(F)F)c3)c2=O)n1
- inhibition (HEK293T [1]): < 20%

SMILES: Cc1cc(=O)[nH]c(-n2nc(C(C)(C)C)cc2C)n1
- inhibition (HEK293T [1]): < 20%

SMILES: Cc1cc(=O)[nH]c(-n2nc3c(c2C)CNCC3)n1
- inhibition (HEK293T [1]): < 20%

SMILES: CCc1cc(=O)[nH]c(-n2[nH]c(C)cc2=O)n1
- inhibition (HEK293T [1]): < 20%

SMILES: Cc1cc(=O)[nH]c(-n2nc(C)c(-c3ccccc3)c2C)n1
- inhibition (HEK293T [1]): < 20%

- IC50 [14]: 7 µM
SMILES: N=C(N)SCc1cccc(CSC(=N)N)c1

SMILES: Cc1cc(=O)[nH]c(-n2nc3c(c2C)CCC3)n1
- inhibition (HEK293T [1]): < 20%

SMILES: Cc1cc(=O)[nH]c(-n2nc3c(c2C)COCC3)n1
- inhibition (HEK293T [1]): < 20%

From ChEMBL document CHEMBL4699420, “Pyrazolyl-pyrimidones inhibit the function of human solute carrier protein SLC11A2 (hDMT1) by metal chelation” (RSC Med Chem, 2020)
